Calls of active or inactive are those of the source. The calls are words filed in the database; no cut-off is given here.
Legend:
BT-474 [1] = experiment: Cytotoxicity against human BT474 cells assessed as decrease in cell viability after 48 hrs by MTS assay; format: functional; details: BT-474, 48 h
Summary of the method: (§1)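 Cells grown at 37 °C, 5% CO2, with 10% FBS and penicillin/streptomycin: MDA-MB-231, JIMT1 and DU145 in DMEM, PC3 in F12K, BT474 in Hybricare, MiaPaCa2 in DMEM plus 2.5% horse serum. Cells (7500–9000/well) were plated for 24 h, then exposed to 0–20 µM for 48 h. MTS was added for 1–4 h and OD490 read, blank-subtracted, relative to vehicle. CC50 was read from plots; mean ± SD, six independent determinations.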

MDA-MB-231 = experiment: Cytotoxicity against human MDA-MB-231 cells assessed as decrease in cell viability after 48 hrs by MTS assay; format: functional; details: MDA-MB-231, 48 h; summary of the method: as §1
[2] = Chemical stability of compound in aqueous DMSO solution at pH 2 to 3 at 30 uM after 1 week; format: physicochemical; details: buffer, pH 2, 168 h
Summary of the method: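 Tested as the TFA salt at 30 µM in aqueous DMSO, pH 2-3, and held for at least one week.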

MIA PaCa-2 = experiment: Cytotoxicity against human MIAPaCa2 cells assessed as decrease in cell viability after 48 hrs by MTS assay; format: functional; details: MIA PaCa-2, 48 h; summary of the method: as §1
JIMT-1 = experiment: Cytotoxicity against human JIMT1 cells assessed as decrease in cell viability after 48 hrs by MTS assay; format: functional; details: JIMT-1, 48 h; summary of the method: as §1
DU-145 = experiment: Cytotoxicity against human DU145 cells assessed as decrease in cell viability after 48 hrs by MTS assay; format: functional; details: DU-145, 48 h; summary of the method: as §1
PC-3 = experiment: Cytotoxicity against human PC3 cells assessed as decrease in cell viability after 48 hrs by MTS assay; format: functional; details: PC-3, 48 h; summary of the method: as §1
BT-474 [3] = experiment: Induction of disintegration of human BT474 cancer stem cell spheroids at 7.5 uM after 3 days by microscopic method; format: functional, cell-based
Summary of the method: (§2)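 BT474 stem-cell spheroids (ALDH1-sorted, formed over 6 days in Mammocult on ultra-low adhesion plates) exposed to 0, 7.5 or 20 µM for 3 days. Integrity was judged by light microscopy at ×10 against untreated spheroid wells.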

BT-474 [4] = experiment: Cytotoxicity against human BT474 cancer stem cell spheroids assessed as decrease in cell viability up to 20 uM after 3 days by MTS assay
BT-474 [5] = experiment: Induction of disintegration of human BT474 cancer stem cell spheroids at 20 uM after 3 days by microscopic method; format: functional, cell-based; summary of the method: as §2

For CCCCCCCCCCCCCCCCOC[C@H](CO[C@@H]1O[C@H](CNCCCCCCCCCCCCNC(=O)CCCc2ccc(N(CCCl)CCCl)cc2)[C@@H](O)[C@H](O)[C@H]1N)OC.O=C(O)C(F)(F)F.O=C(O)C(F)(F)F, the CC50 (BT-474 [1]) was 13 µM, the CC50 (MDA-MB-231) was 10.5 µM and the Stability [2] was “Stable”. The CC50 (MIA PaCa-2) was greater than 20 µM, the CC50 (JIMT-1) was 16 µM and the CC50 (DU-145) was greater than 20 µM. The CC50 (PC-3) was greater than 20 µM.
In the case of CCCCCCCCCCCCCCN [TETRADECYLAMINE], the Activity (BT-474 [3]) is reported as “inactive”, the CC50 (MIA PaCa-2) is reported as 18 µM and the CC50 (JIMT-1) is reported as 27 µM. For the same compound, the Activity (BT-474 [4]) was “inactive”, the CC50 (DU-145) was 16.5 µM and the Activity (BT-474 [5]) was “inactive”. For the same compound, the CC50 (PC-3) was 24 µM.
Work on O=C(O)CCCc1ccc(N(CCCl)CCCl)cc1 [CHLORAMBUCIL] yielded a CC50 (BT-474 [1]) greater than 150 µM, a CC50 (MDA-MB-231) greater than 150 µM and a CC50 (MIA PaCa-2) greater than 150 µM. The CC50 (JIMT-1) was greater than 150 µM, the CC50 (DU-145) was greater than 150 µM and the CC50 (PC-3) was greater than 150 µM.

From ChEMBL document CHEMBL4052815, “Amphiphilic Modulation of Glycosylated Antitumor Ether Lipids Results in a Potent Triamino Scaffold against Epithelial Cancer Cell Lines and BT474 Cancer Stem Cells” (J Med Chem, 2017)
